From ChEMBL document CHEMBL1151742, “Design, synthesis, and characterization of high-affinity, systemically-active galanin analogues with potent anticonvulsant activities” (J Med Chem, 2008)
Calls of active or inactive are those of the source. No cut-off for these calls is given here.

Key:
[1] = Metabolic stability in rat serum assessed as half life at pH 7.5; assay type: ADME, cell-free
Summary of the method: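 Peptide (final 20 µM) was incubated in 25% rat serum with 0.1 M Tris-HCl pH 7.5 at 37 °C, serum pre-warmed 10 min. Aliquots taken up to 8 h were quenched with 15% TCA in 40% isopropanol, held 15 min at -20 °C and centrifuged. Intact peptide was measured by reversed-phase HPLC peak area, and half-life was calculated from the disappearance.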

Galanin receptor type 2 [2] = molecular target: T1, Galanin receptor type 2 (Homo sapiens, UniProt O43603); assay: Displacement of europium-labeled galanin from human GalR2 expressed in CHO-K1 cells; assay type: cell-based
T1 sequence (O43603 whole entry): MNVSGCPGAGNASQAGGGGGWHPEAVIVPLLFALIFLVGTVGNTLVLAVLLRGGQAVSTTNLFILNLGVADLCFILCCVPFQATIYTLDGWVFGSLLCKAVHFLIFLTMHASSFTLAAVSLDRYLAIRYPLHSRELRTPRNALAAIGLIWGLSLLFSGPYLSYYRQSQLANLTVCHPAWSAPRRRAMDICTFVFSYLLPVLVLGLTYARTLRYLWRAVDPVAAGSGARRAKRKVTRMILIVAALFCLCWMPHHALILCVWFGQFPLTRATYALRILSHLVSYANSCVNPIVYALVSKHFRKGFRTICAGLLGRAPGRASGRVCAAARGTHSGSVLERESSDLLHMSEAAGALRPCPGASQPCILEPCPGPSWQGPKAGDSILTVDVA

Mus musculus [3] = assay: Anticonvulsant activity in CF1 mouse assessed as inhibition of 6 Hz corneal stimulation-induced limbic seizures at 4 mg/kg, ip administered 240 mins before 6 Hz corneal stimulation; assay type: functional, organism-based; set-up: dose 4 mg/kg; details: Limbic system
Summary of the method: (§1)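 Each analogue given ip at 4 mg/kg to five groups of CF-1 mice (n = 4 per group), one group per time point. Seizure challenge was 6 Hz corneal stimulation (32 mA for 3 s, corneal electrodes) at 15, 30, 60, 120 or 240 min after dosing. A mouse without a limbic seizure (jaw chomping, vibrissae twitching, forelimb clonus, Straub tail) was counted as protected.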

Galanin receptor type 1 = molecular target: T2, Galanin receptor type 1 (Homo sapiens, UniProt P47211); assay: Displacement of europium-labeled galanin from human GalR1 expressed in HEK293 EBNA cells; assay type: cell-based
T2 sequence (P47211 whole entry): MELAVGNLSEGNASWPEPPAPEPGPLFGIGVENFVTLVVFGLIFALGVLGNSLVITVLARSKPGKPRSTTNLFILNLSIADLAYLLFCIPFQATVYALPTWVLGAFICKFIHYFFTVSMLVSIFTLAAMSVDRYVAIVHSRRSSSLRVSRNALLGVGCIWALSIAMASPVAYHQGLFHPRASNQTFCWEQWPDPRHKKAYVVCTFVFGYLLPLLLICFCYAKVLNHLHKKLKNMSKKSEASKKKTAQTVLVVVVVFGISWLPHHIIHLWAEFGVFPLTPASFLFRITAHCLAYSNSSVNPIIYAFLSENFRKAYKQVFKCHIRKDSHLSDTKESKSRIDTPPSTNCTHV

Mus musculus [4] = assay: Anticonvulsant activity in CF1 mouse assessed as inhibition of 6 Hz corneal stimulation-induced limbic seizures at 4 mg/kg, ip administered 15 mins before 6 Hz corneal stimulation; assay type: functional, organism-based; set-up: dose 4 mg/kg; details: Limbic system; summary of the method: as §1
[5] = Partition coefficient, log D at pH 7.4 by shake-flask method; assay type: physicochemical; details: octanol/water
Summary of the method: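 Shake-flask partitioning between water-saturated n-octanol and PBS pH 7.4. Peptide (0.4 mg) was reconstituted in 1 mL PBS, or in octanol if poorly water-soluble. Octanol peptide was taken as total minus aqueous, and logD = log([octanol]/[aqueous]). Four independent preparations per analogue.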

Mus musculus [6] = assay: Anticonvulsant activity in CF1 mouse assessed as inhibition of 6 Hz corneal stimulation-induced limbic seizures at 4 mg/kg, ip administered 120 mins before 6 Hz corneal stimulation; assay type: functional, organism-based; set-up: dose 4 mg/kg; details: Limbic system; summary of the method: as §1
Galanin receptor type 2 [7] = molecular target: T1, Galanin receptor type 2; assay: Binding affinity to human GalR2
Galanin receptor type 3 = molecular target: T3, Galanin receptor type 3 (Homo sapiens, UniProt O60755); assay: Binding affinity to human GalR3
T3 sequence (O60755 whole entry): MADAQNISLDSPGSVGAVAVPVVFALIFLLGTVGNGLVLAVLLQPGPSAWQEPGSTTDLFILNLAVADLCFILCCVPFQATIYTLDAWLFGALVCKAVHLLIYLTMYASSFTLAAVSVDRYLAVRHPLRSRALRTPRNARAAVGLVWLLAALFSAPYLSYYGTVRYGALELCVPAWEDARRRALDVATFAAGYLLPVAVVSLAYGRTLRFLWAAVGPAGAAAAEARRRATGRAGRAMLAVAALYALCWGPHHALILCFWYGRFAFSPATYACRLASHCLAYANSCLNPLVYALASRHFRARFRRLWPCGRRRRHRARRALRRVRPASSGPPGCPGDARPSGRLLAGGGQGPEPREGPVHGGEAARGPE

Mus musculus [8] = assay: Anticonvulsant activity in CF1 mouse assessed as inhibition of 6 Hz corneal stimulation-induced limbic seizures at 4 mg/kg, ip administered 60 mins before 6 Hz corneal stimulation; assay type: functional, organism-based; set-up: dose 4 mg/kg; details: Limbic system; summary of the method: as §1
Mus musculus [9] = assay: Anticonvulsant activity in CF1 mouse assessed as inhibition of 6 Hz corneal stimulation-induced limbic seizures at 4 mg/kg, ip administered 30 mins before 6 Hz corneal stimulation; assay type: functional, organism-based; set-up: dose 4 mg/kg; details: Limbic system; summary of the method: as §1
Mus musculus [10] = assay: Anticonvulsant activity in intracerebroventricularly dosed pharmacoresistant epilepsy CF1 mouse model; assay type: functional
Summary of the method: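 Intracerebroventricular injection in mice, followed by the 6 Hz seizure model (32 mA). ED50 was determined in nmole with 95% CI.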

[11] = Toxicity in CF1 mouse assessed as motor function by rotarod test; assay type: organism-based; details: in vivo
Mus musculus [12] = assay: Anticonvulsant activity in ip dosed CF1 mouse assessed as inhibition of 6 Hz corneal stimulation-induced limbic seizures; assay type: functional; details: CF1, Limbic system

Row | Compound | half-life [1] | Ki (Galanin receptor type 2 [2]) | Activity (Mus musculus [3]) | Ki (Galanin receptor type 1) | Activity (Mus musculus [4]) | logD [5] | Activity (Mus musculus [6]) | Kd (Galanin receptor type 2 [7]) | Kd (Galanin receptor type 3) | Activity (Mus musculus [8]) | Activity (Mus musculus [9]) | ED50 (Mus musculus [10]) | TD50 [11] | ED50 (Mus musculus [12])
1 | CNCC(=O)N[C@@H](Cc1c[nH]c2ccccc12)C(=O)N[C@H](C(=O)N[C@@H](CC(C)C)C(=O)N[C@@H](CC(N)=O)C(=O)N[C@@H](CO)C(=O)N[C@@H](C)C(=O)NCC(=O)N[C@@H](Cc1ccc(O)cc1)C(=O)N[C@@H](CC(C)C)C(=O)N[C@@H](CC(C)C)C(=O)NCC(=O)N1CCC[C@H]1C(=O)N[C@@H](CCCCN)C(=O)N[C@@H](CCCCN)C(=O)N[C@@H](CCCCN)C(=O)N[C@@H](CCCCN)C(N)=O)[C@@H](C)O | 4.6 h | 0.024 µM | inactive | 0.0004 µM | inactive | 0.4 | inactive | – | – | – | – | – | – | –
2 | CC(C)C[C@H](NC(=O)[C@H](CC(C)C)NC(=O)[C@H](Cc1ccc(O)cc1)NC(=O)CNC(=O)[C@H](C)NC(=O)[C@H](CO)NC(=O)[C@H](CC(N)=O)NC(=O)[C@H](CC(C)C)NC(=O)[C@@H](NC(=O)[C@H](Cc1c[nH]c2ccccc12)NC(=O)CN)[C@@H](C)O)C(=O)NCC(=O)N1CCC[C@H]1C(=O)N1CCC[C@H]1C(=O)N1CCC[C@H]1C(=O)NCC(=O)N[C@@H](Cc1ccccc1)C(=O)N[C@@H](CO)C(=O)N1CCC[C@H]1C(=O)N[C@@H](Cc1ccccc1)C(=O)N[C@@H](CCCN=C(N)N)C(N)=O | – | – | – | – | – | – | – | 0.002 µM | 0.015 µM | – | – | – | – | –
3 | CCCCCCCCCCCCCCCC(=O)NCCCC[C@H](NC(=O)[C@H](C)NC(=O)[C@H](Cc1cnc[nH]1)NC(=O)[C@@H]1CCCN1C(=O)CNC(=O)[C@H](CC(C)C)NC(=O)[C@H](CC(C)C)NC(=O)[C@H](Cc1ccc(O)cc1)NC(=O)CNC(=O)[C@H](C)NC(=O)[C@H](CO)NC(=O)[C@H](CC(N)=O)NC(=O)[C@H](CC(C)C)NC(=O)[C@@H](NC(=O)[C@H](Cc1c[nH]c2ccccc12)NC(=O)CNC)[C@@H](C)O)C(N)=O | > 10 h | 0.16 µM | inactive | – | inactive | 1.55 | inactive | – | – | inactive | inactive | – | – | –
4 | CC(C)C[C@H](NC(=O)[C@H](CC(C)C)NC(=O)[C@H](Cc1ccc(O)cc1)NC(=O)CNC(=O)[C@H](C)NC(=O)[C@H](CO)NC(=O)[C@H](CC(N)=O)NC(=O)[C@H](CC(C)C)NC(=O)[C@@H](NC(=O)[C@H](Cc1c[nH]c2ccccc12)NC(=O)CN)[C@@H](C)O)C(=O)NCC(=O)N1CCC[C@H]1C(=O)N[C@@H](Cc1cnc[nH]1)C(=O)N[C@@H](C)C(=O)N[C@H](C(N)=O)C(C)C | 0.13 h | – | inactive | – | inactive | 0.66 | inactive | – | – | inactive | inactive | 1.7 nmol | – | –
5 | CCCCCCCCCCCCCCCC(=O)NCCCC[C@H](NC(=O)[C@H](CCCCN)NC(=O)[C@H](CCCCN)NC(=O)[C@@H]1CCCN1C(=O)CNC(=O)[C@H](CC(C)C)NC(=O)[C@H](CC(C)C)NC(=O)[C@H](Cc1ccc(O)cc1)NC(=O)CNC(=O)[C@H](C)NC(=O)[C@H](CO)NC(=O)[C@H](CC(N)=O)NC(=O)[C@H](CC(C)C)NC(=O)[C@@H](NC(=O)[C@H](Cc1c[nH]c2ccccc12)NC(=O)CNC)[C@@H](C)O)C(=O)N[C@@H](CCCCN)C(N)=O | 9.4 h | 0.0515 µM | inactive | – | – | 1.26 | Active | – | – | Active | Active | – | 21 mg/kg | 0.8 mg/kg
6 | CSCC[C@H](NC(=O)[C@H](CC(C)C)NC(=O)CNC(=O)[C@H](Cc1ccccc1)NC(=O)[C@H](Cc1ccccc1)NC(=O)[C@H](CCC(N)=O)NC(=O)[C@H](CCC(N)=O)NC(=O)[C@@H]1CCCN1C(=O)CNC(=O)[C@H](CC(C)C)NC(=O)[C@H](CC(C)C)NC(=O)[C@H](Cc1ccc(O)cc1)NC(=O)CNC(=O)[C@H](C)NC(=O)[C@H](CO)NC(=O)[C@H](CC(N)=O)NC(=O)[C@H](CC(C)C)NC(=O)[C@@H](NC(=O)[C@H](Cc1c[nH]c2ccccc12)NC(=O)CN)[C@@H](C)O)C(N)=O [GALANTIDE] | – | – | – | – | – | – | – | 0.001 µM | 0.04 µM | – | – | – | – | –
7 | CCCCCCCCCCCCCCCC(=O)NCCCC[C@H](NC(=O)[C@H](CCCCN)NC(=O)[C@H](CCCCN)NC(=O)[C@H](CC(C)C)NC(=O)[C@H](CC(C)C)NC(=O)[C@H](Cc1ccc(O)cc1)NC(=O)CNC(=O)[C@H](C)NC(=O)[C@H](CO)NC(=O)[C@H](CC(N)=O)NC(=O)[C@H](CC(C)C)NC(=O)[C@@H](NC(=O)[C@H](Cc1c[nH]c2ccccc12)NC(=O)CNC)[C@@H](C)O)C(=O)N[C@@H](CCCCN)C(N)=O | > 10 h | 1.32 µM | inactive | 0.306 µM | – | – | – | – | – | Active | Active | – | – | –
8 | H-GWTLNSAGYLLGPHAVGNHRSFSDKNGLT-OH | – | – | – | – | – | – | – | 0.0023 µM | 0.069 µM | – | – | – | – | –
